Experimental data taken from PubChem BioAssay AID624406 (The Scripps Research Institute Molecular Screening Center, 2012).
The source made the active and inactive calls.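 Rule for the calls: active = inhibition of radioligand binding at or above 50% in any panel; inactive = inhibition below 50%.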

How the values were obtained:
Assay in all cases: off-target binding at receptors and transporters, profiling panel, selectivity assay for HCV core dimerization inhibitor project, cell-based, radioligand binding, Ricerca panel (AID 624406)
[1] = test system: Transporter, Serotonin (5-Hydroxytryptamine); details: at 10 µM, stronger effect = higher value
Method in brief: (§1)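 Measure: percent inhibition of radioligand binding, negative values indicating enhanced binding; Controls: reference standards in each run; Repeats: duplicate measurements per compound.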

[2] = test system: Transporter, Norepinephrine (NET); details: at 10 µM, stronger effect = higher value
Method in brief: as §1

[3] = test system: Voltage-dependent L-type calcium channel subunit beta-4 (Rattus norvegicus) + Pro-epidermal growth factor (Homo sapiens) + Estrogen receptor (Homo sapiens) + Glucocorticoid receptor (Homo sapiens) + 5-hydroxytryptamine receptor 1A (Homo sapiens) + Alpha-2A adrenergic receptor (Homo sapiens) + Adenosine receptor A3 (Homo sapiens) + Androgen receptor (Homo sapiens) + Muscarinic acetylcholine receptor M1 (Homo sapiens) + D(4) dopamine receptor (Homo sapiens) + Alpha-2A adrenergic receptor (Rattus norvegicus) + Sodium- and chloride-dependent GABA transporter 1 (Rattus norvegicus) + Endothelin receptor type B (Homo sapiens) + Histamine H2 receptor (Homo sapiens) + Endothelin-1 receptor (Homo sapiens) + Neuropeptide Y receptor type 1 (Homo sapiens) + B2 bradykinin receptor (Homo sapiens) + Sodium-dependent serotonin transporter (Homo sapiens) + Histamine H1 receptor (Homo sapiens) + Mu-type opioid receptor (Homo sapiens) + D(3) dopamine receptor (Homo sapiens) + Delta-type opioid receptor (Homo sapiens) + Kappa-type opioid receptor (Homo sapiens) + Glutamate receptor ionotropic, kainate 3 (Rattus norvegicus) + 5-hydroxytryptamine receptor 3A (Homo sapiens) + Melatonin receptor type 1A (Homo sapiens) + Neuropeptide Y receptor type 2 (Homo sapiens) + P2Y purinoceptor 1 (Rattus norvegicus) + Thyroid hormone receptor alpha (Rattus norvegicus) + Glutamate receptor ionotropic, NMDA 2B (Rattus norvegicus) + Sodium-dependent dopamine transporter (Homo sapiens) + Protein kinase C zeta type …; details: at 10 µM, stronger effect = higher value
Method in brief: as §1

[4] = target: Beta-2 adrenergic receptor (Homo sapiens) (UniProt P07550); details: Adrenergic beta2, at 10 µM, stronger effect = higher value
Chain of Beta-2 adrenergic receptor (Homo sapiens) (P07550 whole entry, looked up): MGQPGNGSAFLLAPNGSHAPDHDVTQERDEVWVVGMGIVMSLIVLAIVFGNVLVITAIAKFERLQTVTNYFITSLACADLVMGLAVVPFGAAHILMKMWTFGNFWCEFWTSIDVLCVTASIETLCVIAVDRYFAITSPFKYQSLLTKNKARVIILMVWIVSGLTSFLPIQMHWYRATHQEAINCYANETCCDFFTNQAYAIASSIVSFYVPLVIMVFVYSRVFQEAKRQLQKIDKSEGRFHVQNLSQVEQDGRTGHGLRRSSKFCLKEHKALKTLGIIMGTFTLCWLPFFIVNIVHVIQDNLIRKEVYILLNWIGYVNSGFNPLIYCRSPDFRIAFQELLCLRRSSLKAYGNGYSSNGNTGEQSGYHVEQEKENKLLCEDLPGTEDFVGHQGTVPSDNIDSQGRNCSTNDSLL
Method in brief: as §1

[5] = test system: Epidermal Growth Factor (EGF); details: at 10 µM, stronger effect = higher value
Method in brief: as §1

Dopamine D4.2 = details: at 10 µM, stronger effect = higher value
Method in brief: as §1

Endothelin ETA = details: at 10 µM, stronger effect = higher value
Method in brief: as §1

Adenosine A3 = details: at 10 µM, stronger effect = higher value
Method in brief: as §1

Prostanoid EP4 = details: at 10 µM, stronger effect = higher value
Method in brief: as §1

Tachykinin NK1 = details: at 10 µM, stronger effect = higher value
Method in brief: as §1

[6] = target: Glucocorticoid receptor (Homo sapiens) (UniProt P04150); details: at 10 µM, stronger effect = higher value
Method in brief: as §1

[7] = test system: Serotonin (5-Hydroxytryptamine) 5-HT3; details: at 10 µM, stronger effect = higher value
Method in brief: as §1

[8] = target: 5-hydroxytryptamine receptor 1A (Homo sapiens) (UniProt P08908); details: Serotonin (5-Hydroxytryptamine) 5-HT1A, at 10 µM, stronger effect = higher value
Chain of 5-hydroxytryptamine receptor 1A (Homo sapiens) (P08908 whole entry, looked up): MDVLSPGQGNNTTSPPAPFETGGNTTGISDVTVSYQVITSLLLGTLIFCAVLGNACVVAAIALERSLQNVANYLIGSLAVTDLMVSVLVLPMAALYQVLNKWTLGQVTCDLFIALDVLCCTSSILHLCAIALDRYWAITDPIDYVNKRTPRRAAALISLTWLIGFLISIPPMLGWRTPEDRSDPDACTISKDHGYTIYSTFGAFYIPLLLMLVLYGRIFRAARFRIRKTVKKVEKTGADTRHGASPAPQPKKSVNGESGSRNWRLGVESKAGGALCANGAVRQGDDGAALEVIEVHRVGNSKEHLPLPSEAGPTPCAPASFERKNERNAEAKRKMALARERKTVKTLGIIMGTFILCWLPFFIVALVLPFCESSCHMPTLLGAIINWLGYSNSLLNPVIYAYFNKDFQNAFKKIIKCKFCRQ
Method in brief: as §1

Adrenergic alpha1D = details: at 10 µM, stronger effect = higher value
Method in brief: as §1

[9] = target: Estrogen receptor (Homo sapiens) (UniProt P03372); details: Estrogen Eralpha, at 10 µM, stronger effect = higher value
Method in brief: as §1

[10] = target: Delta-type opioid receptor (Homo sapiens) (UniProt P41143); details: Opiate delat1 (OP1, DOP), at 10 µM, stronger effect = higher value
Method in brief: as §1

Melatonin MT1 = details: at 10 µM, stronger effect = higher value
Method in brief: as §1

[11] = target: Muscarinic acetylcholine receptor M2 (Homo sapiens) (UniProt P08172); details: at 10 µM, stronger effect = higher value
Chain of Muscarinic acetylcholine receptor M2 (Homo sapiens) (P08172 whole entry, looked up): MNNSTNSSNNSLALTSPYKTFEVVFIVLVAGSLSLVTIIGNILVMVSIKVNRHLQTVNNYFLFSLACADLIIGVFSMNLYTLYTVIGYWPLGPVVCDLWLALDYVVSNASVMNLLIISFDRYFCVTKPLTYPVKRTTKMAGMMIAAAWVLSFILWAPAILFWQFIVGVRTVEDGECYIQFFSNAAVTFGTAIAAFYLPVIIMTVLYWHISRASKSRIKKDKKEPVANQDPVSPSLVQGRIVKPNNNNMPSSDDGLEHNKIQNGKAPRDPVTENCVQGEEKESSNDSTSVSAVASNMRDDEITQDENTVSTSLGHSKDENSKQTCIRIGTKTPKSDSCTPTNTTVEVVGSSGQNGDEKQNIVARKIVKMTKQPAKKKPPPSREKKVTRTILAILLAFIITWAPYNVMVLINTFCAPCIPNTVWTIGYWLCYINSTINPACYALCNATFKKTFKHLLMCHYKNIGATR
Method in brief: as §1

GABAA = details: central, at 10 µM, stronger effect = higher value
Method in brief: as §1

[12] = target: Voltage-gated inwardly rectifying potassium channel KCNH2 (Homo sapiens) (UniProt Q12809); details: Potassium Channel hERG, at 10 µM, stronger effect = higher value
Chain of Voltage-gated inwardly rectifying potassium channel KCNH2 (Homo sapiens) (Q12809 whole entry, looked up): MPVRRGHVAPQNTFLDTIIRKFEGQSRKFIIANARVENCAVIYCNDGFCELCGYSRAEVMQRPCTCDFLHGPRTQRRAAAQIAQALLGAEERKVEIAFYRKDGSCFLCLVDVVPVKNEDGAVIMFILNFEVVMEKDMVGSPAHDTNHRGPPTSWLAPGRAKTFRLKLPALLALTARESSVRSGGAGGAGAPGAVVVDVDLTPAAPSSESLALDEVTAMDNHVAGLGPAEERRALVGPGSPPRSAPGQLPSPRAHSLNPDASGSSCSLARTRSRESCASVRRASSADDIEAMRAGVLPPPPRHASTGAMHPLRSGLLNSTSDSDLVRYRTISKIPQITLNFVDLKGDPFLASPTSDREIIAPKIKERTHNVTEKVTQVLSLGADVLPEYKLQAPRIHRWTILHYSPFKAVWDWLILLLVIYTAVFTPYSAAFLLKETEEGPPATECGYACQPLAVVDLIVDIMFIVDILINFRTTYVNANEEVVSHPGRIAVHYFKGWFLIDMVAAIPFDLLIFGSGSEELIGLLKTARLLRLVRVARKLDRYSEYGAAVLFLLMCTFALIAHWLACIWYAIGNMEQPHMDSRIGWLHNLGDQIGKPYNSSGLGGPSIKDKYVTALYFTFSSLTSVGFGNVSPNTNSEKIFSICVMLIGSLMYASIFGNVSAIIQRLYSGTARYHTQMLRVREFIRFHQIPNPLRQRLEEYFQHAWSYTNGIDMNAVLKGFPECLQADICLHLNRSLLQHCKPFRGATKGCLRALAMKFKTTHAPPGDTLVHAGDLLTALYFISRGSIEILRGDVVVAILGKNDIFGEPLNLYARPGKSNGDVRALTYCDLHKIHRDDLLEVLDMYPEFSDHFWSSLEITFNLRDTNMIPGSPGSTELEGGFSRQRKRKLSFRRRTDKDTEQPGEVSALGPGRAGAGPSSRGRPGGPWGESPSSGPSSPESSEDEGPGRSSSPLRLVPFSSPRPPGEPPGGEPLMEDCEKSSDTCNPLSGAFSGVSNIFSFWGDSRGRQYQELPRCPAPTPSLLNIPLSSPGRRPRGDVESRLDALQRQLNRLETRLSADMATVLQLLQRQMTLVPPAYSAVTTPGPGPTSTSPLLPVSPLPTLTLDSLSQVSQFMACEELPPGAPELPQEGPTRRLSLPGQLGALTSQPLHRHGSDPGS
Method in brief: as §1

Bradykinin B1 = details: at 10 µM, stronger effect = higher value
Method in brief: as §1

Adenosine A2A = details: at 10 µM, stronger effect = higher value
Method in brief: as §1

Histamine H1 = details: at 10 µM, stronger effect = higher value
Method in brief: as §1

[13] = target: Muscarinic acetylcholine receptor M3 (Homo sapiens) (UniProt P20309); details: at 10 µM, stronger effect = higher value
Chain of Muscarinic acetylcholine receptor M3 (Homo sapiens) (P20309 whole entry, looked up): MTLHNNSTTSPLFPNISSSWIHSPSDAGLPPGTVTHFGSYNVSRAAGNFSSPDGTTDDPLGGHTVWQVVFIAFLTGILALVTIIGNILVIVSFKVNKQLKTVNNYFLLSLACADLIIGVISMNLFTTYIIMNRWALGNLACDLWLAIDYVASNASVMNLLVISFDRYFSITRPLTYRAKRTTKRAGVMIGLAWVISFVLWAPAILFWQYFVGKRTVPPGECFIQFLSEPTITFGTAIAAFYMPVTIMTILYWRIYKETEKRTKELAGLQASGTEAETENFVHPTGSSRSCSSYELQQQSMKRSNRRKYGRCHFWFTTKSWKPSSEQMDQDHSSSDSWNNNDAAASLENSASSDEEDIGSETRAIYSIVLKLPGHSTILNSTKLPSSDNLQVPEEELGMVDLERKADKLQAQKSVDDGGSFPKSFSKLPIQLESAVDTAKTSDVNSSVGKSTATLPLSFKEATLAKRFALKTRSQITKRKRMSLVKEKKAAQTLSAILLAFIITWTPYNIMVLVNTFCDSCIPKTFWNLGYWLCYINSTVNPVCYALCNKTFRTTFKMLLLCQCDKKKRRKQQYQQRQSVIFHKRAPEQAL
Method in brief: as §1

Adenosine A1 = details: at 10 µM, stronger effect = higher value
Method in brief: as §1

[14] = target: Alpha-2A adrenergic receptor (Homo sapiens) (UniProt P08913); details: Adrenergic alpha2A, at 10 µM, stronger effect = higher value
Method in brief: as §1

[15] = test system: Transporter, Dopamine (DAT); details: at 10 µM, stronger effect = higher value
Method in brief: as §1

[16] = target: Platelet-activating factor receptor (Homo sapiens) (UniProt P25105); details: Platelet Activating Factor (PAF), at 10 µM, stronger effect = higher value
Method in brief: as §1

GABAB1A = details: at 10 µM, stronger effect = higher value
Method in brief: as §1

Calcium Channel L-Type = details: at 10 µM, stronger effect = higher value
Method in brief: as §1

Imidazoline I2 = details: central, at 10 µM, stronger effect = higher value
Method in brief: as §1

Endothelin ETB = details: at 10 µM, stronger effect = higher value
Method in brief: as §1

Adrenergic alpha1A = details: at 10 µM, stronger effect = higher value
Method in brief: as §1

Opiate mu (OP3, MOP) = details: at 10 µM, stronger effect = higher value
Method in brief: as §1

Dopamine D2S = details: at 10 µM, stronger effect = higher value
Method in brief: as §1

[17] = target: Muscarinic acetylcholine receptor M1 (Homo sapiens) (UniProt P11229); details: at 10 µM, stronger effect = higher value
Chain of Muscarinic acetylcholine receptor M1 (Homo sapiens) (P11229 whole entry, looked up): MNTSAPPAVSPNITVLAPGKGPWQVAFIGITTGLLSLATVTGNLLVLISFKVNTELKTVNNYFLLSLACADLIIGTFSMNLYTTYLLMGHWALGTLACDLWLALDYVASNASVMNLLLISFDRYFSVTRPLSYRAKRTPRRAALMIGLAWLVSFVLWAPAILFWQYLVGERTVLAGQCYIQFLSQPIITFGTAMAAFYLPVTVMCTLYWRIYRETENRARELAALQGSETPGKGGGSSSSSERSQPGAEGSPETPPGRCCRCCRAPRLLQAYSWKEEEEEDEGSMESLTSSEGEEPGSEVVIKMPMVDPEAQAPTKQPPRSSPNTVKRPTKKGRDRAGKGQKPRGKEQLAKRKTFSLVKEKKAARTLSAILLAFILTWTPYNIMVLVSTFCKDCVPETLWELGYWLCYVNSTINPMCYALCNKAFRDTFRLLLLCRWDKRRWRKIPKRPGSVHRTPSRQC
Method in brief: as §1

[18] = target: Kappa-type opioid receptor (Homo sapiens) (UniProt P41145); details: Opiate kappa (OP2, KOP), at 10 µM, stronger effect = higher value
Chain of Kappa-type opioid receptor (Homo sapiens) (P41145 whole entry, looked up): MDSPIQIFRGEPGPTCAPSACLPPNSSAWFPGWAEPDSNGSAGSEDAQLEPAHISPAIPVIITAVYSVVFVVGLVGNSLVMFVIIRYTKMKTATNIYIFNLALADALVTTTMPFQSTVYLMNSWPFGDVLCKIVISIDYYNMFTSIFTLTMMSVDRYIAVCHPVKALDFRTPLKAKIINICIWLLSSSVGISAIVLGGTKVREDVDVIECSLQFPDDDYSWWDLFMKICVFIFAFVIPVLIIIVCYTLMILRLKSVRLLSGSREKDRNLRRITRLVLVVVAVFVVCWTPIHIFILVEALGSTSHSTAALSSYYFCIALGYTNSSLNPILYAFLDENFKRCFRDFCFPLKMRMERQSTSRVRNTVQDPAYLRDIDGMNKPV
Method in brief: as §1

[19] = target: 5-hydroxytryptamine receptor 2B (Homo sapiens) (UniProt P41595); details: Serotonin (5-Hydroxytryptamine) 5-HT2B, at 10 µM, stronger effect = higher value
Method in brief: as §1

Histamine H2 = details: at 10 µM, stronger effect = higher value
Method in brief: as §1

Sigma 1 = details: at 10 µM, stronger effect = higher value
Method in brief: as §1

Glutamate Kainate = details: at 10 µM, stronger effect = higher value
Method in brief: as §1

Nicotinic Acetylcholine = details: at 10 µM, stronger effect = higher value
Method in brief: as §1

Interleukin IL-1 = details: at 10 µM, stronger effect = higher value
Method in brief: as §1

Cannabinoid CB1 = details: at 10 µM, stronger effect = higher value
Method in brief: as §1

[20] = test system: Leukotriene, Cysteinyl CysLT1; details: at 10 µM, stronger effect = higher value
Method in brief: as §1

Purinergic P2Y = details: at 10 µM, stronger effect = higher value
Method in brief: as §1

Potassium Channel [KATP] = details: at 10 µM, stronger effect = higher value
Method in brief: as §1

Histamine H3 = details: at 10 µM, stronger effect = higher value
Method in brief: as §1

Bradykinin B2 = details: at 10 µM, stronger effect = higher value
Method in brief: as §1

[21] = target: D(1A) dopamine receptor (Homo sapiens) (UniProt P21728); details: Dopamine D1, at 10 µM, stronger effect = higher value
Method in brief: as §1

Transporter, GABA = details: at 10 µM, stronger effect = higher value
Method in brief: as §1

Glutamate NMDA = details: at 10 µM, stronger effect = higher value
Method in brief: as §1

Calcium Channel N-Type = details: at 10 µM, stronger effect = higher value
Method in brief: as §1

Phorbol Ester = details: at 10 µM, stronger effect = higher value
Method in brief: as §1

Adrenergic alpha1B = details: at 10 µM, stronger effect = higher value
Method in brief: as §1

[22] = test system: Androgen (Testosterone) AR; details: at 10 µM, stronger effect = higher value
Method in brief: as §1

[23] = target: Neuropeptide Y receptor type 2 (Homo sapiens) (UniProt P49146); details: Neuropeptide Y Y2, at 10 µM, stronger effect = higher value
Method in brief: as §1

[24] = target: D(3) dopamine receptor (Homo sapiens) (UniProt P35462); details: Dopamine D3, at 10 µM, stronger effect = higher value
Chain of D(3) dopamine receptor (Homo sapiens) (P35462 whole entry, looked up): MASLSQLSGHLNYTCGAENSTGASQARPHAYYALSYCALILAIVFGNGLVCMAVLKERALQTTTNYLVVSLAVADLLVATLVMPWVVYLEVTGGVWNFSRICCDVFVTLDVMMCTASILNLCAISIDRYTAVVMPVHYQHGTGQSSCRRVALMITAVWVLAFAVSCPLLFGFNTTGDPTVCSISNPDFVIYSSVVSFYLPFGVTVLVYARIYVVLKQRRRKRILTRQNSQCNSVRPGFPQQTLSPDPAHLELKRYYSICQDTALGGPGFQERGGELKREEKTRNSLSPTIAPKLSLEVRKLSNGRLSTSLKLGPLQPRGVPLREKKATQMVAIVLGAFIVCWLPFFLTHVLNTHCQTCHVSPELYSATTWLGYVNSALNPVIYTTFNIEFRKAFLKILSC
Method in brief: as §1

Thyroid Hormone = details: at 10 µM, stronger effect = higher value
Method in brief: as §1

Purinergic P2X = details: at 10 µM, stronger effect = higher value
Method in brief: as §1

Rolipram = details: at 10 µM, stronger effect = higher value
Method in brief: as §1

Adrenergic beta1 = details: at 10 µM, stronger effect = higher value
Method in brief: as §1

[25] = target: Neuropeptide Y receptor type 1 (Homo sapiens) (UniProt P25929); details: Neuropeptide Y Y1, at 10 µM, stronger effect = higher value
Chain of Neuropeptide Y receptor type 1 (Homo sapiens) (P25929 whole entry, looked up): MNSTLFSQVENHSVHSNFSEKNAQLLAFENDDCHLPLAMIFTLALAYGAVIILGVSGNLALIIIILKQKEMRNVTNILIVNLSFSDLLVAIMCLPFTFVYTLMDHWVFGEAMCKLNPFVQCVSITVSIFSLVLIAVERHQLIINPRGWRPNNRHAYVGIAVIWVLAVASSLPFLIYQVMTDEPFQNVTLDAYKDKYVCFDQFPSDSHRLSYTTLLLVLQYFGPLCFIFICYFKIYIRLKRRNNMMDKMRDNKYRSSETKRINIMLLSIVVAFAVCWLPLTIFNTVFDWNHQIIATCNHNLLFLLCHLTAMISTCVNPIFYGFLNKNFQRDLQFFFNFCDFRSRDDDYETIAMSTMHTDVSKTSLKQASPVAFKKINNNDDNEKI
Method in brief: as §1

What does the source list for `Cc1ccc(Cc2c(C)nc3nc(SCC(=O)NCCN4CCNCC4)nn3c2C)cc1`?
inhibition of radioligand binding [1]: 16% (inactive); inhibition of radioligand binding [2]: 17% (inactive); inhibition of radioligand binding [3]: 1% (inactive); inhibition of radioligand binding [4]: 14% (inactive); inhibition of radioligand binding [5]: 7% (inactive); inhibition of radioligand binding (Dopamine D4.2): -1% (inactive); inhibition of radioligand binding (Endothelin ETA): -5% (inactive); inhibition of radioligand binding (Adenosine A3): 2% (inactive); inhibition of radioligand binding (Prostanoid EP4): 1% (inactive); inhibition of radioligand binding (Tachykinin NK1): 24% (inactive); inhibition of radioligand binding [6]: 17% (inactive); inhibition of radioligand binding [7]: -4% (inactive); inhibition of radioligand binding [8]: 15% (inactive); inhibition of radioligand binding (Adrenergic alpha1D): 60%; inhibition of radioligand binding [9]: -4% (inactive); inhibition of radioligand binding [10]: -3% (inactive); inhibition of radioligand binding (Melatonin MT1): 3% (inactive); inhibition of radioligand binding [11]: 49% (inactive); inhibition of radioligand binding (GABAA; Flunitrazepam site): 19% (inactive); inhibition of radioligand binding (GABAA; Muscimol site): 26% (inactive); inhibition of radioligand binding [12]: 13% (inactive); inhibition of radioligand binding (Bradykinin B1): 5% (inactive); inhibition of radioligand binding (Adenosine A2A): -2% (inactive); inhibition of radioligand binding (Histamine H1): 24% (inactive); inhibition of radioligand binding [13]: 54%; inhibition of radioligand binding (Adenosine A1): 9% (inactive); inhibition of radioligand binding [14]: 16% (inactive); inhibition of radioligand binding [15]: 62%; inhibition of radioligand binding [16]: 3% (inactive); inhibition of radioligand binding (GABAB1A): 7% (inactive); inhibition of radioligand binding (Calcium Channel L-Type; Benzothiazepine site): 11% (inactive); inhibition of radioligand binding (Calcium Channel L-Type; Dihydropyridine site): 3% (inactive); inhibition of radioligand binding (Imidazoline I2): 31% (inactive); inhibition of radioligand binding (Endothelin ETB): -1% (inactive); inhibition of radioligand binding (Adrenergic alpha1A): 27% (inactive); inhibition of radioligand binding (Opiate mu (OP3, MOP)): 11% (inactive); inhibition of radioligand binding (Dopamine D2S): 5% (inactive); inhibition of radioligand binding [17]: 42% (inactive); inhibition of radioligand binding [18]: 18% (inactive); inhibition of radioligand binding [19]: 21% (inactive); inhibition of radioligand binding (Histamine H2): 6% (inactive); inhibition of radioligand binding (Sigma 1): 12% (inactive); inhibition of radioligand binding (Glutamate Kainate): 16% (inactive); inhibition of radioligand binding (Nicotinic Acetylcholine): 1% (inactive); inhibition of radioligand binding (Interleukin IL-1): 13% (inactive); inhibition of radioligand binding (Cannabinoid CB1): 9% (inactive); inhibition of radioligand binding [20]: -7% (inactive); inhibition of radioligand binding (Purinergic P2Y): 3% (inactive); inhibition of radioligand binding (Potassium Channel [KATP]): -11% (inactive); inhibition of radioligand binding (Histamine H3): 9% (inactive); inhibition of radioligand binding (Bradykinin B2): -4% (inactive); inhibition of radioligand binding [21]: 6% (inactive); inhibition of radioligand binding (Transporter, GABA): 2% (inactive); inhibition of radioligand binding (Glutamate NMDA; Glycine site): 10% (inactive); inhibition of radioligand binding (Glutamate NMDA; Phencyclidine site): 12% (inactive); inhibition of radioligand binding (Glutamate NMDA; agonist site): 3% (inactive); inhibition of radioligand binding (Calcium Channel N-Type): 5% (inactive); inhibition of radioligand binding (Phorbol Ester): -1% (inactive); inhibition of radioligand binding (Adrenergic alpha1B): 63%; inhibition of radioligand binding [22]: 7% (inactive); inhibition of radioligand binding [23]: -3% (inactive); inhibition of radioligand binding [24]: 0% (inactive); inhibition of radioligand binding (Thyroid Hormone): 5% (inactive); inhibition of radioligand binding (Purinergic P2X): 6% (inactive); inhibition of radioligand binding (Rolipram): 1% (inactive); inhibition of radioligand binding (Adrenergic beta1): -2% (inactive); inhibition of radioligand binding [25]: 0% (inactive)
